Measurements from ChEMBL document CHEMBL1799916, “Novel 3,5-bis(bromohydroxybenzylidene)piperidin-4-ones as coactivator-associated arginine methyltransferase 1 inhibitors: enzyme selectivity and cellular activity” (J Med Chem, 2011).
Calls of active or inactive are those of the source. The rule behind the calls is not given here.

How the values were obtained:
[1] = target: Protein arginine N-methyltransferase 1 (Homo sapiens, UniProt Q99873); assay: Inhibition of PRMT1-mediated methylation of NPL3 after 90 mins by scintillation counting in presence of S-adenosyl-l-[methyl-3H]methionine
Chain of Protein arginine N-methyltransferase 1 (Q99873 whole entry): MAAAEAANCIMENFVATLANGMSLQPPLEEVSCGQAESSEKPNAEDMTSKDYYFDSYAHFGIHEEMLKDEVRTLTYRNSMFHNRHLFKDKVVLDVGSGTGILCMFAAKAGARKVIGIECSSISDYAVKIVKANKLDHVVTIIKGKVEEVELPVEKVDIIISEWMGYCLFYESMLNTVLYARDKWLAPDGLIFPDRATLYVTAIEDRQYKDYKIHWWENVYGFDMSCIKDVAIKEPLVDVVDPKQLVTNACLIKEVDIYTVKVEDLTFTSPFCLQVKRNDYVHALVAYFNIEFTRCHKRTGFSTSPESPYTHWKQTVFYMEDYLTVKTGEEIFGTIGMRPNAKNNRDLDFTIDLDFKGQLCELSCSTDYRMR

[2] = target: T1, Histone-arginine methyltransferase CARM1 (Homo sapiens, UniProt Q86X55); assay: Inhibition of CARM1-mediated methylation of PABP1 after 90 mins by scintillation counting in presence of S-adenosyl-l-[methyl-3H]methionine
T1 sequence (Q86X55 whole entry): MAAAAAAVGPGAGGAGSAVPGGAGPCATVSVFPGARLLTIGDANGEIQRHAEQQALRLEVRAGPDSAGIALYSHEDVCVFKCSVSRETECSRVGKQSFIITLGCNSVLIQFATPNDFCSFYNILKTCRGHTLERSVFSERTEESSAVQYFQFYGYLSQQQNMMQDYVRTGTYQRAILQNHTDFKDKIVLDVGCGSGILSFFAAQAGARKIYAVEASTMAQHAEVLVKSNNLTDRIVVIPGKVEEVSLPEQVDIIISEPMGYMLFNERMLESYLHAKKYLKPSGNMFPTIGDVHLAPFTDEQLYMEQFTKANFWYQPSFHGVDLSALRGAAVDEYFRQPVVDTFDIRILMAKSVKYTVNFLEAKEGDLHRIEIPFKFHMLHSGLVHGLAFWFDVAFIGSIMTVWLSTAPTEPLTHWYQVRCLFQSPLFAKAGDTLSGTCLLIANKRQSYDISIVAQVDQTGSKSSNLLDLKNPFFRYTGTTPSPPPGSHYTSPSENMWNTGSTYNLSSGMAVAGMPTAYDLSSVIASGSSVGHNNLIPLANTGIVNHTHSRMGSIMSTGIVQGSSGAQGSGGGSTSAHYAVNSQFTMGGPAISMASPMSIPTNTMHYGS

[3] = target: T2, Histone-lysine N-methyltransferase SETD7 (Homo sapiens, UniProt Q8WTS6); assay: Inhibition of SET7-mediated methylation of histone H3 after 90 mins by scintillation counting in presence of S-adenosyl-l-[methyl-3H]methionine
T2 sequence (Q8WTS6 whole entry): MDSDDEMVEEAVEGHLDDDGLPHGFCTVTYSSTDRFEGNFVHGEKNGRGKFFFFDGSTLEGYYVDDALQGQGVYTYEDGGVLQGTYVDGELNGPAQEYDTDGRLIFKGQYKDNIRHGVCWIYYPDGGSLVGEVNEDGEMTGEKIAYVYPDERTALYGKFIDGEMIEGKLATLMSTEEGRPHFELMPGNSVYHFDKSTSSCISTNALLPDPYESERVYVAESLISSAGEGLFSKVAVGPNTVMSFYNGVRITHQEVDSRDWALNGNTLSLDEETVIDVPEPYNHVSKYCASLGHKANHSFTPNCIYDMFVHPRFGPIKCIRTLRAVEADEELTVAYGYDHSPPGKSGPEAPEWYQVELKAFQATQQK

[4] = target: T3, Histone-arginine methyltransferase CARM1 (Homo sapiens) (UniProt Q86X55); assay: Inhibition of CARM1-mediated methylation of PABP1 at 20 uM after 90 mins by scintillation counting in presence of S-adenosyl-l-[methyl-3H]methionine
T3 sequence (whole entry): T1 sequence (Q86X55 whole entry)
Procedure, shortened: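 Recombinant CARM1 with PABP1 substrate in PBS pH 7.4 containing [³H]AdoMet, compound at 20 μM. Incubated 90 min at 30 °C, then SDS-PAGE, PVDF transfer and overnight film fluorography. Substrate bands cut out for scintillation counting.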

Row | SMILES | IC50 [1] | IC50 [2] | IC50 [3] | inhibition [4]
1 | O=C1/C(=C/c2ccc(O)c(Br)c2)CN(Cc2ccccc2Cl)C/C1=C\c1ccc(O)c(Br)c1 | > 667 µM | 12.5 µM | > 667 µM | 
2 | O=C1/C(=C/c2ccc(O)c(Br)c2)CN(CCc2ccccc2)C/C1=C\c1ccc(O)c(Br)c1 | > 667 µM | 14.8 µM | > 667 µM | 
3 | O=C1/C(=C/c2ccc(O)c(Br)c2)CN(CCCc2ccccc2)C/C1=C\c1ccc(O)c(Br)c1 | > 667 µM | 16 µM | > 667 µM | inactive
4 | Cc1ccccc1CN1C/C(=C\c2ccc(O)c(Br)c2)C(=O)/C(=C/c2ccc(O)c(Br)c2)C1 | > 667 µM | 10.3 µM | > 667 µM | 

The next lines start with the values.

Row | IC50 [1] | IC50 [2] | IC50 [3] | inhibition [4] | SMILES
5 | > 667 µM | 12.2 µM | > 600 µM |  | O=C1/C(=C/c2ccc(O)c(Br)c2)CN(Cc2ccc(Cl)cc2)C/C1=C\c1ccc(O)c(Br)c1
6 |  |  |  | inactive | COc1ccccc1CN1C/C(=C\c2ccc(O)c(Br)c2)C(=O)/C(=C/c2ccc(O)c(Br)c2)C1
7 |  |  |  | inactive | COc1cccc(CN2C/C(=C\c3ccc(O)c(Br)c3)C(=O)/C(=C/c3ccc(O)c(Br)c3)C2)c1
8 |  |  |  | inactive | COc1ccc(CN2C/C(=C\c3ccc(O)c(Br)c3)C(=O)/C(=C/c3ccc(O)c(Br)c3)C2)cc1
9 | > 667 µM | 11.9 µM | > 333 µM | inactive | Cc1ccc(CN2C/C(=C\c3ccc(O)c(Br)c3)C(=O)/C(=C/c3ccc(O)c(Br)c3)C2)cc1
